From ChEMBL document CHEMBL5380847, “Expanding the Paradigm of Structure-Based Drug Design: Molecular Dynamics Simulations Support the Development of New Pyridine-Based Protein Kinase C-Targeted Agonists” (J Med Chem, 2023)
The source made the active and inactive calls. The calls are words filed in the database; no cut-off is given here.

Tests used:
[1] = test system: Fibroblast of cardiac tissue; assay: Effect on PKCalpha expression level in neonatal mouse Cardiac fibroblast cells at 10 uM measured for 24 hrs by Western blot analysis; assay type: functional, cell-based
In short: (§1)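 Neonatal mouse cardiac fibroblasts were treated with 10 μM compound for 24 h and then lysed. Total protein was extracted, and PKCα, -δ and -ϵ levels were analysed by Western blotting. Levels were normalized to vehicle control (0.1% DMSO). Values are mean + SEM of N = 3 independent experiments.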

[2] = test system: Fibroblast of cardiac tissue; assay: Effect on PKCepsilon expression level in neonatal mouse Cardiac fibroblast cells at 10 uM measured for 24 hrs by Western blot analysis; assay type: functional, cell-based; in short: as §1
[3] = test system: Fibroblast of cardiac tissue; assay: Effect on PKCdelta expression level in neonatal mouse Cardiac fibroblast cells at 10 uM measured for 24 hrs by Western blot analysis; assay type: functional, cell-based; in short: as §1
DU-145 = assay: Anticancer activity against human DU-145 cells assessed as reduction in cell viability at 0.03 to 30 uM measured after 24 hrs by MTT assay; assay type: functional, cell-based; conditions: dose 0.03-30 µM
In short: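 DU145 human prostate cancer cells were exposed for 24 h to compounds at 0.3, 3.0 and 30 μM, with 0.03 μM added for the reference. Viability was read by MTT and expressed as percent of vehicle control (0.1% DMSO). Values are mean + SEM of N = 3–4 independent experiments.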

Cardiac fibroblast = assay: Inhibition of PKC-mediated ERK1/2 phosphorylation in neonatal mouse Cardiac fibroblast cells incubated for 30 mins in presence of PKC inhibitor Go6983 by Alphalisa analysis; assay type: cell-based
In short: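 Neonatal mouse cardiac fibroblasts were pretreated, or not, with the PKC inhibitor Gö6983 (1 μM). Cells were then exposed for 30 min to compounds at 10 μM (PMA at 10 nM). Total and phospho-ERK1/2 in lysates were quantified by Alpha technology and normalized to DMSO control. Values are mean + SEM (N = 3), analysed by randomized block ANOVA with Dunnett's post hoc test.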

[4] = molecular target: Protein kinase C alpha type (Homo sapiens) (UniProt P17252); assay: Displacement of [3H]-PDBu-from full length human recombinant PKCalpha expressed in baculovirus infected Sf9 cells incubated for 10 mins by microbeta liquid scintillation counter analysis; conditions: filed as agonist, dose 1-30 µM
[5] = molecular target: Protein kinase C alpha type (Homo sapiens) (UniProt P17252); assay: Displacement of [3H]-PDBu-from full length human recombinant PKCalpha expressed in baculovirus infected Sf9 cells at 1 to 30 uM incubated for 10 mins by microbeta liquid scintillation counter analysis; conditions: dose 1-30 µM

Row | Structure (SMILES) | Activity [1] | Activity [2] | Activity [3] | Activity (DU-145) | inhibition (Cardiac fibroblast) | Activity [4] | Activity [5]
1 | CN(Cc1cccc(C(F)(F)F)c1)C(=O)c1cc(CO)cc(C(=O)N(C)Cc2cccc(C(F)(F)F)c2)n1 | inactive | inactive | inactive | inactive | Active | Dose-Dependent Effect | –
2 | O=C(OCc1cccc(C(F)(F)F)c1)c1cc(CO)cc(C(=O)OCc2cccc(C(F)(F)F)c2)n1 | – | – | – | inactive | – | – | inactive
3 | CCCCCCCCNC(=O)c1cc(CO)cc(C(=O)NCCCCCCCC)n1 | – | – | – | inactive | – | – | –
4 | O=C(OCc1cccc(C(F)(F)F)c1)c1cc(CO)cc(C(=O)OCc2cccc(C(F)(F)F)c2)c1 | inactive | inactive | inactive | – | Active | – | –
5 | CCCCC(CC)OC(=O)c1cc(CO)cc(C(=O)OC(CC)CCCC)n1 (stereo unspecified) | – | – | inactive | inactive | – | Dose-Dependent Effect | –
